Data reported in ChEMBL document CHEMBL5724801, “EUbOPEN Chemogenomics Library - Multiplex” (2024).
“And” between values parts separate entries of the source, which are not always exact repeats. Identical values can stand only once.

Tested on: Fibroblast
Experiment: Multiplex assay against human fibroblast
Format: toxicity, cell-based
How it was run: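 With compound added, live cells were imaged on a CQ1 microscope at 37°C and 5% CO2; staining with Hoechst33342, BioTracker Green Microtubule Cytoskeleton Dye, MitoTracker Red and Annexin V Alexa Fluor 680 had been done at seeding. The CellPathfinder machine-learning gating scheme split cells into Hoechst high-intensity objects or normal cells, normal cells into healthy, pyknosed or fragmented nuclei, and pyknosed cells into mitotic or apoptotic. The tubulin, mitochondrial-mass and membrane-permeability phenotypes are per cents of healthy-nucleus cells.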

[1] = 12 h, 1 µM, compound concentration 1 uM
[2] = 12 h, 10 µM, compound concentration 10 uM
[3] = 24 h, 1 µM, compound concentration 1 uM
[4] = 24 h, 10 µM, compound concentration 10 uM
[5] = 48 h, 1 µM, compound concentration 1 uM
[6] = 48 h, 10 µM, compound concentration 10 uM

CCCn1c(=O)c2[nH]c(C3CCCC3)nc2n(CCC)c1=O [1,3-DIPROPYL-8-CYCLOPENTYLXANTHINE [DPCPX]]
Population Apoptotic (%) [1]: 38% and 30% | Population Fragmented Nuclei (%) [1]: 10% and 25% | Population Healthy Nuclei (%) [1]: 73% and 46% | Population Hoechst High Intensity Objects (%) [1]: 3% | Population Membrane Permeable-Phenotype (%) [1]: 0% and 1% | Population Mitochondria Different-Phenotype (%) [1]: 1% and 10% | Population Mitotic Cells (%) [1]: 61% and 69% | Population Normal (%) [1]: 96% | Population Pyknosed Nuclei (%) [1]: 15% and 28% | Population Tubulin-Different-Phenotype (%) [1]: 29% and 50% | Total Cell Count [1]: 175 and 156 | Population Apoptotic (%) [2]: 58% and 25% | Population Fragmented Nuclei (%) [2]: 18% and 32% | Population Healthy Nuclei (%) [2]: 65% and 47% | Population Hoechst High Intensity Objects (%) [2]: 3% and 6% | Population Membrane Permeable-Phenotype (%) [2]: 0% and 12% | Population Mitochondria Different-Phenotype (%) [2]: 10% and 3% | Population Mitotic Cells (%) [2]: 41% and 75% | Population Normal (%) [2]: 96% and 93% | Population Pyknosed Nuclei (%) [2]: 17% and 20% | Population Tubulin-Different-Phenotype (%) [2]: 47% and 59% | Total Cell Count [2]: 104 and 129 | Population Apoptotic (%) [3]: 50% and 75% | Population Fragmented Nuclei (%) [3]: 13% and 30% | Population Healthy Nuclei (%) [3]: 77% and 48% | Population Hoechst High Intensity Objects (%) [3]: 2% and 3% | Population Membrane Permeable-Phenotype (%) [3]: 0% and 4% | Population Mitochondria Different-Phenotype (%) [3]: 2% and 12% | Population Mitotic Cells (%) [3]: 50% and 24% | Population Normal (%) [3]: 97% and 96% | Population Pyknosed Nuclei (%) [3]: 9% and 21% | Population Tubulin-Different-Phenotype (%) [3]: 30% and 54% | Total Cell Count [3]: 177 and 159 | Population Fragmented Nuclei (%) [4]: 17% and 35% | Population Healthy Nuclei (%) [4]: 61% and 40% | Population Hoechst High Intensity Objects (%) [4]: 3% and 6% | Population Membrane Permeable-Phenotype (%) [4]: 6% and 8% | Population Mitochondria Different-Phenotype (%) [4]: 9% and 4% | Population Mitotic Cells (%) [4]: 36% and 79% | Population Normal (%) [4]: 96% and 93% | Population Pyknosed Nuclei (%) [4]: 22% and 24% | Population Tubulin-Different-Phenotype (%) [4]: 49% and 63% | Total Cell Count [4]: 104 and 125 | Population Apoptotic (%) [5]: 72% and 47% | Population Fragmented Nuclei (%) [5]: 16% and 39% | Population Healthy Nuclei (%) [5]: 70% and 48% | Population Hoechst High Intensity Objects (%) [5]: 2% and 7% | Population Membrane Permeable-Phenotype (%) [5]: 0% and 5% | Population Mitotic Cells (%) [5]: 27% and 52% | Population Normal (%) [5]: 97% and 92% | Population Pyknosed Nuclei (%) [5]: 12% | Population Tubulin-Different-Phenotype (%) [5]: 35% and 55% | Total Cell Count [5]: 182 and 170 | Population Apoptotic (%) [6]: 57% and 50% | Population Fragmented Nuclei (%) [6]: 24% and 43% | Population Healthy Nuclei (%) [6]: 55% and 45% | Population Hoechst High Intensity Objects (%) [6]: 3% and 2% | Population Mitochondria Different-Phenotype (%) [6]: 13% and 8% | Population Mitotic Cells (%) [6]: 42% and 50% | Population Normal (%) [6]: 96% and 97% | Population Pyknosed Nuclei (%) [6]: 20% and 10% | Population Tubulin-Different-Phenotype (%) [6]: 50% and 78% | Total Cell Count [6]: 98 and 136

Cc1ccc(OCC(O)C(C)NC(C)C)c2c1CCC2.Cl (stereo not given)
Population Apoptotic (%) [1]: 36% and 28% | Population Fragmented Nuclei (%) [1]: 10% and 17% | Population Healthy Nuclei (%) [1]: 68% and 55% | Population Hoechst High Intensity Objects (%) [1]: 0% and 9% | Population Membrane Permeable-Phenotype (%) [1]: 0% and 4% | Population Mitochondria Different-Phenotype (%) [1]: 3% and 7% | Population Mitotic Cells (%) [1]: 63% and 71% | Population Normal (%) [1]: 99% and 90% | Population Pyknosed Nuclei (%) [1]: 20% and 27% | Population Tubulin-Different-Phenotype (%) [1]: 26% and 50% | Total Cell Count [1]: 159 and 210 | Population Apoptotic (%) [2]: 47% and 25% | Population Fragmented Nuclei (%) [2]: 39% and 33% | Population Healthy Nuclei (%) [2]: 47% and 50% | Population Hoechst High Intensity Objects (%) [2]: 1% and 2% | Population Membrane Permeable-Phenotype (%) [2]: 0% and 7% | Population Mitochondria Different-Phenotype (%) [2]: 12% and 17% | Population Mitotic Cells (%) [2]: 52% and 74% | Population Normal (%) [2]: 98% and 97% | Population Pyknosed Nuclei (%) [2]: 12% and 16% | Population Tubulin-Different-Phenotype (%) [2]: 52% and 54% | Total Cell Count [2]: 138 and 168 | Population Apoptotic (%) [3]: 57% and 20% | Population Fragmented Nuclei (%) [3]: 11% and 27% | Population Healthy Nuclei (%) [3]: 74% and 46% | Population Hoechst High Intensity Objects (%) [3]: 0% and 15% | Population Membrane Permeable-Phenotype (%) [3]: 4% and 1% | Population Mitochondria Different-Phenotype (%) [3]: 5% and 8% | Population Mitotic Cells (%) [3]: 42% and 80% | Population Normal (%) [3]: 100% and 84% | Population Pyknosed Nuclei (%) [3]: 13% and 26% | Population Tubulin-Different-Phenotype (%) [3]: 30% and 52% | Total Cell Count [3]: 154 and 201 | Population Apoptotic (%) [4]: 35% and 36% | Population Fragmented Nuclei (%) [4]: 39% and 35% | Population Healthy Nuclei (%) [4]: 49% and 50% | Population Hoechst High Intensity Objects (%) [4]: 1% and 5% | Population Membrane Permeable-Phenotype (%) [4]: 1% and 4% | Population Mitochondria Different-Phenotype (%) [4]: 13% and 14% | Population Mitotic Cells (%) [4]: 64% and 63% | Population Normal (%) [4]: 98% and 94% | Population Pyknosed Nuclei (%) [4]: 11% and 13% | Population Tubulin-Different-Phenotype (%) [4]: 63% and 65% | Total Cell Count [4]: 151 and 168 | Population Apoptotic (%) [5]: 64% and 34% | Population Fragmented Nuclei (%) [5]: 16% and 37% | Population Healthy Nuclei (%) [5]: 71% and 42% | Population Hoechst High Intensity Objects (%) [5]: 4% and 11% | Population Membrane Permeable-Phenotype (%) [5]: 0% and 5% | Population Mitochondria Different-Phenotype (%) [5]: 1% and 8% | Population Mitotic Cells (%) [5]: 35% and 65% | Population Normal (%) [5]: 95% and 88% | Population Pyknosed Nuclei (%) [5]: 11% and 20% | Population Tubulin-Different-Phenotype (%) [5]: 23% and 60% | Total Cell Count [5]: 155 and 196 | Population Apoptotic (%) [6]: 71% and 60% | Population Fragmented Nuclei (%) [6]: 35% and 39% | Population Healthy Nuclei (%) [6]: 50% | Population Hoechst High Intensity Objects (%) [6]: 1% and 7% | Population Membrane Permeable-Phenotype (%) [6]: 0% and 5% | Population Mitochondria Different-Phenotype (%) [6]: 9% and 10% | Population Mitotic Cells (%) [6]: 28% and 40% | Population Normal (%) [6]: 98% and 92% | Population Pyknosed Nuclei (%) [6]: 13% and 10% | Population Tubulin-Different-Phenotype (%) [6]: 68% and 63% | Total Cell Count [6]: 155 and 157

CC1(COc2ccc3c(c2)ncn3-c2ccc3cccc(N4CCC(N)CC4)c3n2)COC1 [CRENOLANIB]
Population Fragmented Nuclei (%) [1]: 27% and 33% | Population Healthy Nuclei (%) [1]: 60% and 47% | Population Hoechst High Intensity Objects (%) [1]: 2% and 4% | Population Membrane Permeable-Phenotype (%) [1]: 0% and 7% | Population Mitochondria Different-Phenotype (%) [1]: 4% and 9% | Population Mitotic Cells (%) [1]: 38% and 81% | Population Normal (%) [1]: 97% and 95% | Population Pyknosed Nuclei (%) [1]: 12% and 18% | Population Tubulin-Different-Phenotype (%) [1]: 48% and 67% | Population Apoptotic (%) [2]: 33% and 34% | Population Fragmented Nuclei (%) [2]: 21% and 29% | Population Healthy Nuclei (%) [2]: 48% and 40% | Population Hoechst High Intensity Objects (%) [2]: 4% and 13% | Population Membrane Permeable-Phenotype (%) [2]: 2% and 6% | Population Mitochondria Different-Phenotype (%) [2]: 6% and 9% | Population Mitotic Cells (%) [2]: 66% and 65% | Population Normal (%) [2]: 95% and 86% | Population Pyknosed Nuclei (%) [2]: 30% | Population Tubulin-Different-Phenotype (%) [2]: 43% and 48% | Population Apoptotic (%) [3]: 92% and 50% | Population Fragmented Nuclei (%) [3]: 29% and 41% | Population Healthy Nuclei (%) [3]: 60% and 48% | Population Hoechst High Intensity Objects (%) [3]: 0% and 1% | Population Membrane Permeable-Phenotype (%) [3]: 0% and 4% | Population Mitochondria Different-Phenotype (%) [3]: 9% | Population Normal (%) [3]: 99% and 98% | Population Pyknosed Nuclei (%) [3]: 9% and 10% | Population Tubulin-Different-Phenotype (%) [3]: 61% and 63% | Population Apoptotic (%) [4]: 36% and 34% | Population Fragmented Nuclei (%) [4]: 23% and 25% | Population Healthy Nuclei (%) [4]: 51% and 46% | Population Hoechst High Intensity Objects (%) [4]: 16% and 17% | Population Membrane Permeable-Phenotype (%) [4]: 0% and 6% | Population Mitochondria Different-Phenotype (%) [4]: 8% and 6% | Population Mitotic Cells (%) [4]: 63% and 65% | Population Normal (%) [4]: 83% and 82% | Population Pyknosed Nuclei (%) [4]: 24% and 28% | Population Tubulin-Different-Phenotype (%) [4]: 23% and 38% | Population Fragmented Nuclei (%) [5]: 32% and 44% | Population Healthy Nuclei (%) [5]: 60% and 44% | Population Hoechst High Intensity Objects (%) [5]: 1% and 0% | Population Membrane Permeable-Phenotype (%) [5]: 0% and 5% | Population Mitochondria Different-Phenotype (%) [5]: 8% and 7% | Population Normal (%) [5]: 98% and 99% | Population Pyknosed Nuclei (%) [5]: 7% and 12% | Population Tubulin-Different-Phenotype (%) [5]: 55% and 74% | Population Apoptotic (%) [6]: 42% and 37% | Population Fragmented Nuclei (%) [6]: 16% and 23% | Population Healthy Nuclei (%) [6]: 62% and 42% | Population Hoechst High Intensity Objects (%) [6]: 24% and 21% | Population Membrane Permeable-Phenotype (%) [6]: 1% | Population Mitochondria Different-Phenotype (%) [6]: 6% | Population Mitotic Cells (%) [6]: 57% and 62% | Population Normal (%) [6]: 75% and 78% | Population Pyknosed Nuclei (%) [6]: 21% and 33% | Population Tubulin-Different-Phenotype (%) [6]: 23% and 27%
